Assay results reported in ChEMBL document CHEMBL2417506, “Synthesis and antiprotozoal activity of original porphyrin precursors and derivatives” (Eur J Med Chem, 2013).
Active and inactive are the calls of the source. The calls are words filed in the database; no cut-off is given here.

Assays:
Leishmania donovani [1] = experiment: Antileishmanial activity against promastigote forms of Leishmania donovani MHOM/ET/67/HU3 after 3 days by MTT assay; assay type: functional, organism-based; details: MHOM/ET/67/HU3, 72 h
Method in brief: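 Log-phase promastigotes at 10^6 cells/mL in supplemented M-199. Serial dilutions gave final concentrations of 100 µM to 50 nM, in triplicate. Incubated 3 days at 27 °C, dark, 5% CO2. Viability read by MTT reduction, with Triton X100/HCl lysis and absorbance at 570 nm. IC50 ± SD.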

[2] = Cytotoxicity against Swiss mouse peritoneal macrophages at 20 uM after 5 days by MTT assay; assay type: cell-based, Peritoneal macrophage cell
Method in brief: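 Thioglycolate-elicited peritoneal macrophages from female Swiss mice, 5 × 10^4/well in RPMI 1640 with 10% FCS, 25 mM Hepes and 2 mM L-glutamine. Washed at 4 h to remove fibroblasts. Drug-containing medium added at 48 h, stopped at day 5. Viability read by MTT.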

[3] = system: Trypanosoma brucei brucei; experiment: Trypanocidal activity against Trypanosoma brucei brucei by drug incubation infectivity test; assay type: functional; details: read-out: MEC
Leishmania donovani [4] = experiment: Antileishmanial activity against amastigotes forms of Leishmania donovani MHOM/ET/67/HU3 infected in Swiss mouse peritoneal macrophages at 20 uM after 5 days; assay type: functional, organism-based
Method in brief: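 Peritoneal macrophages from female Swiss mice (18–20 g) infected after 24 h with stationary-phase L. donovani promastigotes at 10 parasites per macrophage. Free promastigotes removed at 18 h, then amastigotes treated. Medium with drug renewed at 48 h, stopped at day 5. Percentage of infected macrophages scored microscopically after Giemsa staining. Run in triplicate.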

Plasmodium falciparum = experiment: Antimalarial activity against Plasmodium falciparum 3D7 infected in human O positive erythrocytes assessed as reduction of parasite growth after 24 to 44 hrs by Giemsa staining; assay type: functional, organism-based
Method in brief: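 Sorbitol-synchronized ring-stage 3D7 parasites in O+ erythrocytes (5% v/v suspension, 0.5% parasitemia) exposed to compounds from DMSO stock for 44 h at 37 °C. Growth measured by pLDH ELISA after freeze-thaw hemolysis and by Giemsa thin smears at 24 and 44 h, counting at least 5000 erythrocytes. Expressed as % reduction against medium-only control.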

Plasmodium berghei [5] = experiment: Antimalarial activity against chloroquine-sensitive Plasmodium berghei NK-173 infected in Swiss albino mouse assessed as quantal survival at 51.5 mg/kg, ip administered 4 times per day for 3 days measured on day 14; assay type: functional, organism-based; design: dose 51.5 mg/kg
Method in brief: (§1)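 Female Swiss albino mice (18–20 g) were infected i.v. on day 0 with 10^6 parasitized RBC in 0.2 ml PBS from a donor mouse, in groups of 10. Dosing was i.p. over days 0–3 and stopped if toxicity appeared. Chloroquine control was 100 µmoles/kg. Giemsa tail smears and RBC counts were taken on days 4, 7, 8, 9, 10 and 14. Mice were followed for deaths.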

Plasmodium berghei [6] = experiment: Antimalarial activity against chloroquine-sensitive Plasmodium berghei NK-173 infected in Swiss albino mouse assessed as quantal survival at 51.5 mg/kg, ip administered 4 times per day for 3 days measured on day 8; assay type: functional, organism-based; design: dose 51.5 mg/kg; method in brief: as §1
Plasmodium berghei [7] = experiment: Antimalarial activity against chloroquine-sensitive Plasmodium berghei NK-173 infected in Swiss albino mouse assessed as quantal survival at 51.5 mg/kg, ip administered 4 times per day for 3 days measured on day 7; assay type: functional, organism-based; design: dose 51.5 mg/kg; method in brief: as §1
Mus musculus [8] = experiment: Toxicity in chloroquine-sensitive Plasmodium berghei NK-173 infected Swiss albino mouse assessed as mortality at 51.5 mg/kg, ip administered 4 times per day for 3 days measured up to 4 days; assay type: organism-based; design: dose 51.5 mg/kg, route intraperitoneal; details: in vivo; method in brief: as §1
Plasmodium berghei [9] = experiment: Antimalarial activity against chloroquine-sensitive Plasmodium berghei NK-173 infected in Swiss albino mouse assessed as quantal survival at 51.5 mg/kg, ip administered 4 times per day for 3 days measured on day 9; assay type: functional, organism-based; design: dose 51.5 mg/kg; method in brief: as §1
Plasmodium berghei [10] = experiment: Antimalarial activity against chloroquine-sensitive Plasmodium berghei NK-173 infected in Swiss albino mouse assessed as host survival at 51.5 mg/kg, ip administered 4 times per day for 3 days measured on day 30; assay type: functional; details: NK-173, ip, route intraperitoneal; method in brief: as §1
Plasmodium berghei [11] = experiment: Antimalarial activity against chloroquine-sensitive Plasmodium berghei NK-173 infected in Swiss albino mouse assessed as reduction parasitemia at 51.5 mg/kg, ip treated […] by Giemsa staining relative to control; assay type: functional; design: scale not given: the % may be the effect or the level left; details: route intraperitoneal
Method in brief: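 Four-day Peters test in female Swiss albino mice (18–20 g), groups of 10. Infected i.v. on day 0 with 10^6 parasitized RBC in 0.2 ml PBS, then dosed i.p. on days 0–3, stopped if toxicity appeared. Parasitemia read from Giemsa-stained tail-blood smears and reported as % reduction at day 4.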

Plasmodium berghei [12] = experiment: Antimalarial activity against chloroquine-sensitive Plasmodium berghei NK-173 infected in Swiss albino mouse assessed as quantal survival at 51.5 mg/kg, ip administered 4 times per day for 3 days measured on day 10; assay type: functional, organism-based; design: dose 51.5 mg/kg; method in brief: as §1
Plasmodium berghei [13] = experiment: Antimalarial activity against chloroquine-sensitive Plasmodium berghei NK-173 infected in Swiss albino mouse assessed as quantal survival at 100 mg/kg, ip administered 4 times per day for 3 days measured on day 7; assay type: functional, organism-based; design: dose 100 mg/kg; method in brief: as §1
Plasmodium berghei [14] = experiment: Antimalarial activity against chloroquine-sensitive Plasmodium berghei NK-173 infected in Swiss albino mouse assessed as host survival at 100 mg/kg, ip administered 4 times per day for 3 days measured on day 30; assay type: functional; details: NK-173, ip, route intraperitoneal; method in brief: as §1
Plasmodium berghei [15] = experiment: Antimalarial activity against chloroquine-sensitive Plasmodium berghei NK-173 infected in Swiss albino mouse assessed as quantal survival at 100 mg/kg, ip administered 4 times per day for 3 days measured on day 10; assay type: functional, organism-based; design: dose 100 mg/kg; method in brief: as §1
Plasmodium berghei [16] = experiment: Antimalarial activity against chloroquine-sensitive Plasmodium berghei NK-173 infected in Swiss albino mouse assessed as quantal survival at 100 mg/kg, ip administered 4 times per day for 3 days measured on day 8; assay type: functional, organism-based; design: dose 100 mg/kg; method in brief: as §1
Mus musculus [17] = experiment: Toxicity in chloroquine-sensitive Plasmodium berghei NK-173 infected Swiss albino mouse assessed as mortality at 100 mg/kg, ip administered 4 times per day for 3 days measured up to 4 days; assay type: organism-based; design: dose 100 mg/kg, route intraperitoneal; details: in vivo; method in brief: as §1
Plasmodium berghei [18] = experiment: Antimalarial activity against chloroquine-sensitive Plasmodium berghei NK-173 infected in Swiss albino mouse assessed as quantal survival at 100 mg/kg, ip administered 4 times per day for 3 days measured on day 14; assay type: functional, organism-based; design: dose 100 mg/kg; method in brief: as §1

N=C(N)c1ccc(OCCCCCOc2ccc(C(=N)N)cc2)cc1 [PENTAMIDINE]
IC50 (Leishmania donovani [1]): 3.1 µM
CC50 at 120 h [2]: 26.3 µM
minimal effective concentration [3]: 5 µM

COc1cc(/C(=C2\C=CC=N2)c2ccc[nH]2)cc(OC)c1OC
Activity (Leishmania donovani [4]): inactive
IC50 (Leishmania donovani [1]): 4.71 µM
CC50 at 120 h [2]: > 100 µM
minimal effective concentration [3]: 25 µM

O=C1CCCN1c1c2nc(c(-c3ccccc3)c3ccc([nH]3)c(N3CCCC3=O)c3nc(c(-c4ccccc4)c4ccc1[nH]4)C=C3)C=C2
Activity (Leishmania donovani [4]): inactive
IC50 (Leishmania donovani [1]): ≥ 100 µM
CC50 at 120 h [2]: > 100 µM
minimal effective concentration [3]: > 100 µM

COC(=O)[C@@H]1CCC(=O)N1c1c2nc(c(-c3cc(OC)c(OC)c(OC)c3)c3ccc([nH]3)c(N3C(=O)CC[C@H]3C(=O)OC)c3nc(c(-c4cc(OC)c(OC)c(OC)c4)c4ccc1[nH]4)C=C3)C=C2
Activity (Leishmania donovani [4]): inactive
IC50 (Leishmania donovani [1]): ≥ 100 µM
CC50 at 120 h [2]: > 100 µM
minimal effective concentration [3]: 100 µM

O=Cc1c2nc(c(-c3ccccc3)c3ccc(cc4nc(c(-c5ccccc5)c5ccc1[nH]5)C=C4)[nH]3)C=C2
Activity (Leishmania donovani [4]): inactive
IC50 (Leishmania donovani [1]): ≥ 100 µM
CC50 at 120 h [2]: > 100 µM
IC50 (Plasmodium falciparum): > 20 µM
minimal effective concentration [3]: > 100 µM

Brc1c2nc(c(-c3ccccc3)c3ccc([nH]3)c(Br)c3nc(c(-c4ccccc4)c4ccc1[nH]4)C=C3)C=C2
Activity (Leishmania donovani [4]): inactive
IC50 (Leishmania donovani [1]): ≥ 100 µM
CC50 at 120 h [2]: > 100 µM
IC50 (Plasmodium falciparum): 0.2 µM
minimal effective concentration [3]: > 100 µM

C1=C/C(=C(\c2ccccc2)c2ccc[nH]2)N=C1
Activity (Leishmania donovani [4]): inactive
IC50 (Leishmania donovani [1]): 5.23 µM
CC50 at 120 h [2]: > 100 µM
minimal effective concentration [3]: 25 µM

O=C1CCCN1c1c2nc(c(-c3ccccc3)c3ccc([nH]3)c(Br)c3nc(c(-c4ccccc4)c4ccc1[nH]4)C=C3)C=C2
Activity (Leishmania donovani [4]): inactive
IC50 (Leishmania donovani [1]): 6.37 µM
CC50 at 120 h [2]: > 100 µM
minimal effective concentration [3]: 6.25 µM

Fc1c(F)c(F)c(/C(=C2\C=CC=N2)c2ccc[nH]2)c(F)c1F
Activity (Leishmania donovani [4]): inactive
IC50 (Leishmania donovani [1]): 3.61 µM
CC50 at 120 h [2]: > 100 µM
minimal effective concentration [3]: 12.5 µM

O=C1CCC(C(O)(c2ccccc2)c2ccccc2)N1c1c2nc(c(-c3ccccc3)c3ccc([nH]3)c(N3C(=O)CCC3C(O)(c3ccccc3)c3ccccc3)c3nc(c(-c4ccccc4)c4ccc1[nH]4)C=C3)C=C2 (centres undefined)
Activity (Leishmania donovani [4]): inactive
IC50 (Leishmania donovani [1]): 53 µM
CC50 at 120 h [2]: > 100 µM
minimal effective concentration [3]: 50 µM

C1=Cc2nc1cc1ccc([nH]1)c(-c1ccccc1)c1nc(cc3ccc([nH]3)c2-c2ccccc2)C=C1
Activity (Leishmania donovani [4]): inactive
IC50 (Leishmania donovani [1]): ≥ 100 µM
CC50 at 120 h [2]: > 100 µM
IC50 (Plasmodium falciparum): > 20 µM
minimal effective concentration [3]: > 100 µM

Brc1ccccc1/C(=C1\C=CC=N1)c1ccc[nH]1
Activity (Leishmania donovani [4]): inactive
IC50 (Leishmania donovani [1]): 5.38 µM
CC50 at 120 h [2]: > 100 µM
minimal effective concentration [3]: 50 µM

Brc1ccccc1C(c1ccc[nH]1)c1ccc[nH]1
Activity (Leishmania donovani [4]): inactive
IC50 (Leishmania donovani [1]): 44.7 µM
CC50 at 120 h [2]: > 100 µM
minimal effective concentration [3]: > 100 µM

COc1cc(-c2c3nc(cc4ccc([nH]4)c(-c4cc(OC)c(OC)c(OC)c4)c4nc(cc5ccc2[nH]5)C=C4)C=C3)cc(OC)c1OC
Activity (Leishmania donovani [4]): inactive
IC50 (Leishmania donovani [1]): ≥ 100 µM
CC50 at 120 h [2]: > 100 µM
IC50 (Plasmodium falciparum): > 20 µM
minimal effective concentration [3]: > 100 µM

CCN(CC)CCCC(C)Nc1ccnc2cc(Cl)ccc12 (centres undefined) [CHLOROQUINE]
Survival (Plasmodium berghei [5]): Active
Survival (Plasmodium berghei [6]): Active
Survival (Plasmodium berghei [7]): Active
Activity (Mus musculus [8]): Non-toxic
Survival (Plasmodium berghei [9]): Active
survival at 51.5 mg/kg (Plasmodium berghei [10]): 100%
Activity (Plasmodium berghei [11]): 100%
Survival (Plasmodium berghei [12]): Active

c1ccc(C(c2ccc[nH]2)c2ccc[nH]2)cc1
Activity (Leishmania donovani [4]): inactive
IC50 (Leishmania donovani [1]): ≥ 100 µM
CC50 at 120 h [2]: > 100 µM
minimal effective concentration [3]: > 100 µM

COC(=O)[C@@H]1CCC(=O)N1c1c2nc(c(-c3cc(OC)c(OC)c(OC)c3)c3ccc(cc4nc(c(-c5cc(OC)c(OC)c(OC)c5)c5ccc1[nH]5)C=C4)[nH]3)C=C2
Activity (Leishmania donovani [4]): inactive
IC50 (Leishmania donovani [1]): ≥ 100 µM
CC50 at 120 h [2]: > 100 µM

O=C1CC[C@@H](C(=O)O)N1 [PIDOLIC ACID]
Survival (Plasmodium berghei [13]): Active
survival at 100 mg/kg (Plasmodium berghei [14]): 0%
Survival (Plasmodium berghei [15]): inactive
Survival (Plasmodium berghei [16]): Active
Activity (Mus musculus [17]): Non-toxic
Survival (Plasmodium berghei [18]): inactive

Clc1cccc(Cl)c1/C(=C1\C=CC=N1)c1ccc[nH]1
Activity (Leishmania donovani [4]): inactive
IC50 (Leishmania donovani [1]): 5.55 µM
CC50 at 120 h [2]: > 100 µM
minimal effective concentration [3]: 12.5 µM

O=Cc1c2nc(c(-c3cccc(Br)c3)c3ccc(cc4nc(c(-c5cccc(Br)c5)c5ccc1[nH]5)C=C4)[nH]3)C=C2
Activity (Leishmania donovani [4]): inactive
IC50 (Leishmania donovani [1]): ≥ 100 µM
CC50 at 120 h [2]: > 100 µM
IC50 (Plasmodium falciparum): > 20 µM
minimal effective concentration [3]: > 100 µM

CCCCCCCCCCCCCCCCOP(=O)([O-])OCC[N+](C)(C)C [MILTEFOSINE]
IC50 (Leishmania donovani [1]): 4.26 µM
CC50 at 120 h [2]: 15.8 µM

COc1cc(C(c2ccc[nH]2)c2ccc[nH]2)cc(OC)c1OC
Activity (Leishmania donovani [4]): inactive
IC50 (Leishmania donovani [1]): ≥ 100 µM
CC50 at 120 h [2]: > 100 µM
minimal effective concentration [3]: 100 µM

Fc1c(F)c(F)c(C(c2ccc[nH]2)c2ccc[nH]2)c(F)c1F
Activity (Leishmania donovani [4]): inactive
IC50 (Leishmania donovani [1]): 44.1 µM
CC50 at 120 h [2]: > 100 µM
minimal effective concentration [3]: > 100 µM
